For nine molecules, Activity and EC50 results are on record in ChEMBL document CHEMBL2390822, “Bioactive terpenoids from the fruits of Aphanamixis grandifolia” (J Nat Prod, 2013).

The source made the active and inactive calls. The rule behind the calls is not given here.

Assay [1] deals with Diabrotica balteata. Description: Insecticidal activity against Diabrotica balteata infected in cabbage leaves assessed as mortality after 5 days by leaf-disc method. Format: functional.
For assay [2], the system named is Sitobion avenae. The assay can be described thus: Insecticidal activity against second-instar larva of Sitobion avenae infected in cabbage leaves assessed as mortality after 5 days by leaf-disc method. Format: functional.
For assay [3], the system named is P388. The assay can be described thus: Cytotoxicity against mouse P388 cells. Format: functional. Conditions: read-out: ED50 (the source's name).
The test system of assay [4] is Caenorhabditis elegans. The assay can be described thus: Insecticidal activity against fourth-instar larva of Caenorhabditis elegans assessed as mortality after 5 days. In kind it is functional, organism-based.
Assay [5] deals with Plutella xylostella. The assay can be described thus: Insecticidal activity against Plutella xylostella infected in cabbage leaves assessed as mortality after 5 days by leaf-disc method. Format: functional, organism-based.
Assay [6] has as its system HepG2. Description: Cytotoxicity against human HepG2 cells after 72 hrs by MTT assay. In kind it is functional, cell-based. In a few lines:
(§1)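 Human tumour cell panel (HL-60, Bel7402, HepG2, SMMC-7721) with doxorubicin as the positive control.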
(In general: Tetrazolium assays rely on reduction of a dye to a coloured formazan, in cell work by metabolically active cells.)

The subject of assay [7] is SMMC-7721. Description: Cytotoxicity against human SMMC7721 cells after 72 hrs by MTT assay. Format: functional, cell-based. In a few lines: as §1

For `CC(=O)O[C@H]1CC(=O)OC(C)(C)[C@@H]2C[C@@H](OC(C)=O)[C@]3(C)[C@H]([C@@H](O)[C@H](O)[C@@]4(C)[C@H](c5ccoc5)C[C@H]5O[C@@]534)[C@@]12C`, the result in assay [1] was Active.

Consider `CC(=O)O[C@H]1CC(=O)OC(C)(C)[C@@H]2C[C@@H](O)[C@]3(C)[C@H]([C@@H](O)[C@H](OC(=O)c4cccnc4)[C@@]4(C)[C@H](c5ccoc5)C[C@H]5O[C@@]534)[C@@]12C`, for which the outcome in assay [1] and in assay [2] was Active.

Consider `CCC(C)C(=O)OC1OC[C@@]23[C@H]4C(=O)[C@H](O)[C@@]5(C)[C@H](c6ccoc6)C[C@H]6O[C@]65[C@]4(C)[C@H](O)C[C@H]2[C@]1(C)[C@H](OC(C)=O)[C@H](O)[C@@H]3OC(C)=O` (some centres not stated) [APHANASTATIN], for which the EC50 in assay [3] is below 0.065 µg/mL.

Regarding `CN1COCN(Cc2cnc(Cl)s2)/C1=N\[N+](=O)[O-]`, the outcome in assay [2] was Active.

With `CC1(C)OC(=O)C=C[C@]2(C)[C@H]3[C@@H](O)[C@H](O)[C@@]4(C)[C@H](c5ccoc5)C[C@@H](O)[C@]45O[C@H](C[C@@H]12)[C@]35C`, the result in assay [1], in assay [4], in assay [5] and in assay [2] was Active.

`CC(=O)O[C@@H]1C[C@H](O)[C@@]23CO[C@H](O)[C@]1(C)[C@@H]2C[C@@H](O)[C@]1(C)[C@@H]3C(=O)C[C@@]2(C)[C@H](c3ccoc3)C[C@H]3O[C@]312` [AMOORASTATIN]: the EC50 in assay [3] was below 0.065 µg/mL.

For the molecule `COC(=O)N(C(=O)N1CO[C@@]2(C(=O)OC)Cc3cc(Cl)ccc3C2=N1)c1ccc(OC(F)(F)F)cc1`, the result in assay [2] was Active.

Take `COc1cccc2c1C(=O)c1c(O)c3c(c(O)c1C2=O)C[C@@](O)(C(=O)CO)C[C@@H]3O[C@H]1C[C@H](N)[C@H](O)[C@H](C)O1`: the outcome in assay [6] and in assay [7] was Active.

Take `CC1(C)OC(=O)C=C[C@]2(C)[C@H]3[C@@H](O)[C@H](O)[C@]4(C)[C@@H](C(=O)C[C@H]4c4ccoc4)[C@]3(C)[C@H](O)C[C@@H]12`: the outcome in assay [1], in assay [4], in assay [5] and in assay [2] was Active.
